Source: ChEMBL document CHEMBL5705899 (Biochem J, 2014)
Calls of active or inactive are those of the source. The rule behind the calls is not given here.

Tests used:
[1] = molecular target: Mitogen-activated protein kinase 12 (Homo sapiens) (UniProt P53778); assay: Inhibition of recombinant human N-terminal GST-tagged P38gamma (1 to 367 residues) expressed in Escherichia coli assessed as remaining activity at 1 uM using MBP as substrate incubated for 30 mins in presence of [gamma-33P]ATP by filter binding method relative to control
Mitogen-activated protein kinase 12 (Homo sapiens), sequence (P53778 whole entry, the tested form may be a part): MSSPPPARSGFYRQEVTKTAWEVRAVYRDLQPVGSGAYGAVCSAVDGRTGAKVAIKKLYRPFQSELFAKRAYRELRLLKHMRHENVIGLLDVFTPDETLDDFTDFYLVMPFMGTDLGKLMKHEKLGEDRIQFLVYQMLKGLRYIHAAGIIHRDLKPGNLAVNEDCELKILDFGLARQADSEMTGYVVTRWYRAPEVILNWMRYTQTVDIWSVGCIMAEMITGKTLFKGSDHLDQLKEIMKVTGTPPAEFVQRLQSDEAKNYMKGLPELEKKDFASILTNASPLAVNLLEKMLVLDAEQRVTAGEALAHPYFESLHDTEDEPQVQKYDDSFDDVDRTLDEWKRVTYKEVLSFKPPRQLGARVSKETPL

[2] = molecular target: Insulin receptor-related protein (Homo sapiens) (UniProt P14616); assay: (§1) Inhibition of recombinant human N-terminal His6-tagged IRR (944 to 1236 residues) expressed in baculovirus infected Sf21 cells assessed as remaining activity at 1 uM using MBP as substrate incubated for 30 mins in presence of [gamma-33P]ATP by filter binding method relative to control
[3] = molecular target: Protein kinase C alpha type (Homo sapiens) (UniProt P17252); assay: Inhibition of recombinant human N-terminal GST-tagged PKCA (2 to 351 residues) expressed in Escherichia coli assessed as remaining activity at 1 uM using kKemptide as substrate incubated for 30 mins in presence of [gamma-33P]ATP by filter binding method relative to control
[4] = molecular target: Serine/threonine-protein kinase PAK 2 (Homo sapiens) (UniProt Q13177); assay: Inhibition of PAK2 (unknown origin) assessed as remaining activity at 1 uM relative to control
Serine/threonine-protein kinase PAK 2 (Homo sapiens), sequence (Q13177 whole entry): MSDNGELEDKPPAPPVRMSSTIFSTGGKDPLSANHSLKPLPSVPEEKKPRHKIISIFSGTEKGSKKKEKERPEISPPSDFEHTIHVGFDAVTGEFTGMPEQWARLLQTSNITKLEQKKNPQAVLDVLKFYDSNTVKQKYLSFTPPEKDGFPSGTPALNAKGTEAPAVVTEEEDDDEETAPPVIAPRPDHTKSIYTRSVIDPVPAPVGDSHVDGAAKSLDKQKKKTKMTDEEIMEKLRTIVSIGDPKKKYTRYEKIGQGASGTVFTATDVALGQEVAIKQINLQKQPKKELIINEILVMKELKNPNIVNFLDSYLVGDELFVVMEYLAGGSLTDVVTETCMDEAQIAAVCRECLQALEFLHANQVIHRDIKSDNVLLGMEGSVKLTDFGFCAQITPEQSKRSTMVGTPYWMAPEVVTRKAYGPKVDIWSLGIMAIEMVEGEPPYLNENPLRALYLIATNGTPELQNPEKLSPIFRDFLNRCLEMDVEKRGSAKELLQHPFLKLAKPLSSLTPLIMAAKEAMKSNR
Summary of the method: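 Dundee panel of 140 protein kinases, tested at a single 1 μM concentration. Each assay was run in triplicate. Remaining activity is expressed relative to a control reaction without inhibitor, as mean ± S.D. Conditions for each kinase were those of the screening centre.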

[5] = molecular target: Serine/threonine-protein kinase MARK2 (Homo sapiens) (UniProt Q7KZI7); assay: as §1, with “MARK2 (2” for “IRR (944”, “691” for “1236”, “KKKVSRSGLYRSPSMPENLNRPR” for “MBP”
[6] = molecular target: Dual specificity tyrosine-phosphorylation-regulated kinase 1A (Homo sapiens) (UniProt Q13627); assay: Inhibition of recombinant human N-terminal GST-tagged DYRK1A (1 to 502 residues) expressed in Escherichia coli assessed as remaining activity at 1 uM using KKISGRLSPIMTEQ as substrate incubated for 30 mins in presence of [gamma-33P]ATP by filter binding method relative to control
[7] = molecular target: Tyrosine-protein kinase Fes/Fps (Homo sapiens) (UniProt P07332); assay: Inhibition of human FES at 1 uM using polyEY as substrate in presence of 33P-ATP by ProQinase assay
Tyrosine-protein kinase Fes/Fps (Homo sapiens), sequence (P07332 whole entry): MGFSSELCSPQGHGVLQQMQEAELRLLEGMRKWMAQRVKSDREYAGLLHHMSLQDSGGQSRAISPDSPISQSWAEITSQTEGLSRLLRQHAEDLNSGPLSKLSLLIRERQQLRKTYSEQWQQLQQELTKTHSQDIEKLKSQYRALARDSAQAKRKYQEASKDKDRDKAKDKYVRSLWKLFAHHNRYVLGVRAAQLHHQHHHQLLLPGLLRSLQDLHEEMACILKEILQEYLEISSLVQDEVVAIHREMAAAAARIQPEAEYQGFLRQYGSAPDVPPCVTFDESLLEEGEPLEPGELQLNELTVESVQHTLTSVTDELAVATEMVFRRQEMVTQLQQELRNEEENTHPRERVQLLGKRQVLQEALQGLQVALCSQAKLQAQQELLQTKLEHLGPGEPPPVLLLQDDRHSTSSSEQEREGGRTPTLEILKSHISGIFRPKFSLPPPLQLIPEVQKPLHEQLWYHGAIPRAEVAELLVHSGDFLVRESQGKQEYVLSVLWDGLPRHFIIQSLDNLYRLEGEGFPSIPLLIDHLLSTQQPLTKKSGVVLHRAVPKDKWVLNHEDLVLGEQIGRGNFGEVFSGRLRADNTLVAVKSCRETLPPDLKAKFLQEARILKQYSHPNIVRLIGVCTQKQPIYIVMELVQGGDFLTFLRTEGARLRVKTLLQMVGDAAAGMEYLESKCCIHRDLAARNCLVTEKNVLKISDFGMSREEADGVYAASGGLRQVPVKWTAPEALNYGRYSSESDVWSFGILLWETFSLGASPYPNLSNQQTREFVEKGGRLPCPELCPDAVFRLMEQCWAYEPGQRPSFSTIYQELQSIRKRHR

[8] = molecular target: Ephrin type-B receptor 3 (Homo sapiens) (UniProt P54753); assay: Inhibition of human EPHB3 at 1 uM using polyEY as substrate in presence of 33P-ATP by ProQinase assay
[9] = molecular target: Tyrosine-protein kinase Tec (Homo sapiens) (UniProt P42680); assay: Inhibition of human TEC at 1 uM using polyEY as substrate in presence of 33P-ATP by ProQinase assay
[10] = molecular target: Vascular endothelial growth factor receptor 3 (Homo sapiens) (UniProt P35916); assay: Inhibition of human VEGFR3 at 1 uM using polyEY as substrate in presence of 33P-ATP by ProQinase assay
[11] = molecular target: Serine/threonine-protein kinase VRK1 (Homo sapiens) (UniProt Q99986); assay: Inhibition of human VRK1 at 1 uM using RBER-CHKtide as substrate in presence of 33P-ATP by ProQinase assay
[12] = molecular target: Serine/threonine-protein kinase PLK1 (Homo sapiens) (UniProt P53350); assay: Inhibition of human PLK1 at 1 uM using RBER-CHKtide as substrate in presence of 33P-ATP by ProQinase assay
Serine/threonine-protein kinase PLK1 (Homo sapiens), sequence (P53350 whole entry): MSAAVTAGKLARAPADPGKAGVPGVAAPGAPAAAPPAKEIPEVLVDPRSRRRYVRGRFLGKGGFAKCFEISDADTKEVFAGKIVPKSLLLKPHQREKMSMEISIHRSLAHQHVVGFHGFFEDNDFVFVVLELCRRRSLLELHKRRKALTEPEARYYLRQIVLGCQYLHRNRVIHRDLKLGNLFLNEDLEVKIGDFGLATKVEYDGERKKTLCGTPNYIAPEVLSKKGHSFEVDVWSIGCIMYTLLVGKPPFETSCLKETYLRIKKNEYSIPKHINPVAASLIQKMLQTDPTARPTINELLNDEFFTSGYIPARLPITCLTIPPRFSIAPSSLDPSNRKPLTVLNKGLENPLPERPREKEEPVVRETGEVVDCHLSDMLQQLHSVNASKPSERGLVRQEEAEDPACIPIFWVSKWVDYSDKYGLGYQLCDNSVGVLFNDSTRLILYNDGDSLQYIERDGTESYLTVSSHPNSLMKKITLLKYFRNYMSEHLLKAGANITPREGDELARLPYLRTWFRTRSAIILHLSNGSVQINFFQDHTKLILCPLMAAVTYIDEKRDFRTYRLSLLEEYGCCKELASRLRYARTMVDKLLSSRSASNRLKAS

[13] = molecular target: Protein kinase C theta type (Homo sapiens) (UniProt Q04759); assay: Inhibition of human PKCtheta at 1 uM using 3xChocktide-PKC as substrate in presence of 33P-ATP by ProQinase assay
[14] = molecular target: Maternal embryonic leucine zipper kinase (Homo sapiens) (UniProt Q14680); assay: Inhibition of human MELK at 1 uM using RBER-CHKtide as substrate in presence of 33P-ATP by ProQinase assay
Maternal embryonic leucine zipper kinase (Homo sapiens), sequence (Q14680 whole entry, looked up): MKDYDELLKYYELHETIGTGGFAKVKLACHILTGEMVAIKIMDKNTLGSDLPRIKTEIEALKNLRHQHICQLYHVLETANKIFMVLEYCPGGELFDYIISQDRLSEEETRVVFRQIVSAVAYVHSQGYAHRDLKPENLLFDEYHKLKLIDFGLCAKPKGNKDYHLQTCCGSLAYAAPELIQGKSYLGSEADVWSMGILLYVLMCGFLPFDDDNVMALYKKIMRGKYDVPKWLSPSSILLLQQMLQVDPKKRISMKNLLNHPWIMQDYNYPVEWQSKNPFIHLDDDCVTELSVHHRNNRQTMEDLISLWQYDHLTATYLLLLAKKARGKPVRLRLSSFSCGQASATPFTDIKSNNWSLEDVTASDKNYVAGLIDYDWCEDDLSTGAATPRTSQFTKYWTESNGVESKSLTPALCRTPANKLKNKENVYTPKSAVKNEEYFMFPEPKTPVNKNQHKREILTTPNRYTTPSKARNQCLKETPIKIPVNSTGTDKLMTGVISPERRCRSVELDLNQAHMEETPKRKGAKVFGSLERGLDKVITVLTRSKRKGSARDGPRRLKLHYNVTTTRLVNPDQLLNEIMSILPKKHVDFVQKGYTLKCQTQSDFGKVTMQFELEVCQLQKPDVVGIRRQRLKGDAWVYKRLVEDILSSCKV

[15] = molecular target: TGF-beta receptor type-2 (Homo sapiens) (UniProt P37173); assay: Inhibition of human TGFBR2 at 1 uM using RB-S6P as substrate in presence of 33P-ATP by ProQinase assay
[16] = molecular target: Serine/threonine-protein kinase MRCK alpha (Homo sapiens) (UniProt Q5VT25); assay: Inhibition of human CDC42BPA at 1 uM using RB-S6P as substrate in presence of 33P-ATP by ProQinase assay
[17] = molecular target: Serine/threonine-protein kinase N1 (Homo sapiens) (UniProt Q16512); assay: Inhibition of human PRK1 at 1 uM using RBER-CHKtide as substrate in presence of 33P-ATP by ProQinase assay
[18] = molecular target: Serine/threonine-protein kinase TAO2 (Homo sapiens) (UniProt Q9UL54); assay: Inhibition of human TAOK2 at 1 uM using casein as substrate in presence of 33P-ATP by ProQinase assay
[19] = molecular target: Dual serine/threonine and tyrosine protein kinase (Homo sapiens) (UniProt Q6XUX3); assay: Inhibition of human RIPK5 at 1 uM using RBER-CHKtide as substrate in presence of 33P-ATP by ProQinase assay
[20] = molecular target: TAK1/TAB1 (Homo sapiens) (UniProt Q15750+O43318); assay: Inhibition of human MAP3K7/MAP3K7IP1 at 1 uM using RB-S6P as substrate in presence of 33P-ATP by ProQinase assay; type: protein-complex assay
[21] = molecular target: PI3-kinase p110-alpha/p85-alpha (Homo sapiens) (UniProt P27986+P42336); assay: Inhibition of recombinant human N-terminal His6-tagged PI3Kalpha (2 to 1068 residues)/p85A (1 to 724 residues) expressed in baculovirus expression system at 1 uM using diC8 PIP2 as substrate incubated for 80 mins by ADP-Glo assay
[22] = molecular target: Phosphatidylinositol 4,5-bisphosphate 3-kinase catalytic subunit delta isoform (Homo sapiens, UniProt O00329); assay: Inhibition of PI3Kdelta (unknown origin) using PtdIns(4,5)P2 as substrate preincubated for 20 mins followed by substrate addition and measured after 80 mins by Kinase-Glo assay
[23] = molecular target: Phosphatidylinositol 4-kinase alpha (Homo sapiens, UniProt P42356); assay: Inhibition of PI4Kalpha (unknown origin) using D-myo-PtdIns as substrate incubated for 45 mins by ADP-Glo assay
Phosphatidylinositol 4-kinase alpha, sequence (P42356 whole entry): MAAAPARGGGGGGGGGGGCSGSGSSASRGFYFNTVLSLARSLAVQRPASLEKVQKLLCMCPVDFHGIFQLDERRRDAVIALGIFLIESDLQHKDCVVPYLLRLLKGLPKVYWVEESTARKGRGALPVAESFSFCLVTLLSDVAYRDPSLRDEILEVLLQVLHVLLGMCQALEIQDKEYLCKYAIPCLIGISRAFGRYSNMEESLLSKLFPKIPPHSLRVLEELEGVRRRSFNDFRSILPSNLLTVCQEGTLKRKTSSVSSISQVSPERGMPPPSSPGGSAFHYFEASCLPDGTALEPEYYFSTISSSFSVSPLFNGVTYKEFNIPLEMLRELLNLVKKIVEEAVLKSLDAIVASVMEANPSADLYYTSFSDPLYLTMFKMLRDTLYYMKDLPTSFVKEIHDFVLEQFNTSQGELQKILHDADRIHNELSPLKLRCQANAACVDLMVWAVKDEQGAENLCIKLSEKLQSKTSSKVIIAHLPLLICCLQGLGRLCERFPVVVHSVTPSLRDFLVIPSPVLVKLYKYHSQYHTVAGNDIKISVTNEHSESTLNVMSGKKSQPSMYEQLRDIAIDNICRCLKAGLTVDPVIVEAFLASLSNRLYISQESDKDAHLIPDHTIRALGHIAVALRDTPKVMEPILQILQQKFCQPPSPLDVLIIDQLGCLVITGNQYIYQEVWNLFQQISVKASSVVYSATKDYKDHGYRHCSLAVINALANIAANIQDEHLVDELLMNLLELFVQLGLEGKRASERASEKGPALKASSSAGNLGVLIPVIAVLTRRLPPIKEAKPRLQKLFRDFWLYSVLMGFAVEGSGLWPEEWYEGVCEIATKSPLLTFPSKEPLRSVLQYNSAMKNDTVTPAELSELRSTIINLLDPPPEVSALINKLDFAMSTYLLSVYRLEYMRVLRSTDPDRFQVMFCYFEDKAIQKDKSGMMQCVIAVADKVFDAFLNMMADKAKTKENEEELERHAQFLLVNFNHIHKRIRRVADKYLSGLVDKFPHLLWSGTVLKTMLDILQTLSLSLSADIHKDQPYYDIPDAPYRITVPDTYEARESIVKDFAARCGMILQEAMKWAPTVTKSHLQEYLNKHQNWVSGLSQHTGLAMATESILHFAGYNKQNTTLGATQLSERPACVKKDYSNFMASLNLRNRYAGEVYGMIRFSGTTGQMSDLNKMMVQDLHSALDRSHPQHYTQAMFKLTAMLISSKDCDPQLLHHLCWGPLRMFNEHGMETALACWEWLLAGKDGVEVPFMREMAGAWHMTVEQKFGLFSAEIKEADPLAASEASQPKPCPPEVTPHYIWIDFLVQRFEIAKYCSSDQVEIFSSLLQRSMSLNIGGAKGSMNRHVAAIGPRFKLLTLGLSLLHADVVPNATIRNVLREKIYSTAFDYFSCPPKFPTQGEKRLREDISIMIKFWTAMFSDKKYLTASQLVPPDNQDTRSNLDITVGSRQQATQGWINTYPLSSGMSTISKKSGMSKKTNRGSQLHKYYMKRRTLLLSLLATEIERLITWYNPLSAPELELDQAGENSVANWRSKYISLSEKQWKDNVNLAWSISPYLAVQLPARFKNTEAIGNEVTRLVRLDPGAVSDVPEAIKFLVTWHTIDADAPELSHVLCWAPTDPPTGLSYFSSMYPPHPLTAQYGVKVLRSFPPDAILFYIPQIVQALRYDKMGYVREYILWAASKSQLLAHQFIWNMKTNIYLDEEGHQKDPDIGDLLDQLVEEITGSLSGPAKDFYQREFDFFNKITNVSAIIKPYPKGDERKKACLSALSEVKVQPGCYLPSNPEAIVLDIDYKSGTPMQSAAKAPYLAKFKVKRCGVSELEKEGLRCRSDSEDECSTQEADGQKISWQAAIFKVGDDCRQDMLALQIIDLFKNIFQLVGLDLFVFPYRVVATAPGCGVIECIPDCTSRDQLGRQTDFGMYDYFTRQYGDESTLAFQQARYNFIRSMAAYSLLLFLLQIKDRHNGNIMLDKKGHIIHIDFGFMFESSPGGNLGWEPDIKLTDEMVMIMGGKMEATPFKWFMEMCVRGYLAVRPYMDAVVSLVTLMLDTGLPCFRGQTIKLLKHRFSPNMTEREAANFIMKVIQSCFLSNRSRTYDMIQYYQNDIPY
Summary of the method: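 PI4Kα: 1 nM enzyme, 72 μM ATP, 25 μM PtdIns. PI4Kβ: 2 nM enzyme, 220 μM ATP, 50 μM PtdIns. Reactions ran 45 min at ambient temperature; ADP-Glo reagent was added for 40 min, then detection reagent for 30 min, then luminescence was read.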

[24] = molecular target: Phosphatidylinositol 4-kinase type 2-beta (Homo sapiens, UniProt Q8TCG2); assay: Inhibition of human PI4K2B using PI/PS as substrate by ADP-Glo assay

`CC(C)(O)CNc1ncc(-c2ccnc(Nc3ccnc(Cl)c3)n2)c(CC2CC2)n1` showed an Activity [1] of 133%, an Activity [2] of 113% and an Activity [3] of 112%. For the same molecule, the Activity [4] was 111%, the Activity [5] was 108% and the Activity [6] was 105%. For the same molecule, the inhibition [7] was “inactive”, the inhibition [8] was “inactive” and the inhibition [9] was “inactive”. For the same molecule, the inhibition [10] was “inactive”, the inhibition [11] was “inactive” and the inhibition [12] was “inactive”. The inhibition [13] was “inactive”, the inhibition [14] was “inactive” and the inhibition [15] was “inactive”. For the same molecule, the inhibition [16] was “inactive”, the inhibition [17] was “inactive” and the inhibition [18] was “inactive”. The inhibition [19] was “inactive”, the inhibition [20] was “inactive” and the inhibition [21] was “inactive”. The IC50 [22] was 1.9 µM, the IC50 [23] was 4.07 µM and the IC50 [24] was greater than 10 µM.
